{
  "source": "paper PMC3364105",
  "about": "(Nature Biotechnology, 2011)",
  "type_in_all_cases": "in vivo",
  "key": {"sciatic nerve": {"tested_on": "sciatic nerve", "assay": "Cy5-NP41 nerve labeling and localization in thy1-YFP transgenic mice", "conditions": "for nerve-to-muscle contrast / nerve labeling: injected into thy1-YFP transgenic mice"}, "peripheral nerves": {"tested_on": "peripheral nerves", "conditions": "FAM-labeled peptide, intravenous, living mice; for background binding to surrounding nonneural tissue: 2–4 h after injection", "how_it_was_run": "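Peptides were made as fluorescein-5(6)-carbonyl (FAM) conjugates on a C-terminal lysinamide. The control was a same-format peptide with the shared amino acids in random order. Each was given intravenously to living mice, and FAM fluorescence contrast between peripheral nerve and muscle was evaluated 2–4 h post-injection.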"}, "[1]": {"assay": "Behavior, activity, weight and morbidity after injection", "conditions": "mice, injections of 75–300 nmoles"}, "[2]": {"assay": "Biodistribution and urine metabolites after systemic administration", "conditions": "mice", "how_it_was_run": "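Mice received 150 nmoles FAM- or Cy5-labeled test peptide intravenously. Organs were harvested and fluorescence uptake was evaluated. Urine was analysed by MALDI mass spectrometry to identify the major fluorescently labeled species. The control was an all-D-amino-acid FAM-labeled peptide.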"}},
  "data": [
    {"compound": "CCN1/C(=C/C=C/C=C/C2=[N+](CCCCCC(=O)O)c3ccc(S(=O)(=O)O)cc3C2(C)C)C(C)(C)c2cc(S(=O)(=O)[O-])ccc21", "note": "[unconjugated Cy5, reference compound]", "values": [
      {"measurement": "nerve-to-muscle contrast / nerve labeling", "setting": "sciatic nerve", "result": "No nerve-to-muscle contrast was detected"}
    ]},
    {"compound": "AHHNSWKAKHHS [NP38]", "values": [
      {"measurement": "background binding to surrounding nonneural tissue", "setting": "peripheral nerves", "result": "high-background binding to the surrounding nonneural tissue"}
    ]},
    {"compound": "NTQTLAKAPEHT [NP41]", "values": [
      {"measurement": "nerve-to-muscle contrast", "setting": "peripheral nerves; evaluated 2–4 h after injection", "result": "best nerve to nonnerve contrast"}
    ]},
    {"compound": "TYTDWLNFWAWP [NP39]", "values": [
      {"measurement": "background binding to surrounding nonneural tissue", "setting": "peripheral nerves", "result": "high-background binding to the surrounding nonneural tissue"}
    ]},
    {"compound": "acetyl-SHSNTQTLAKAPEHTGC-(Cy5)-amide [Cy5-NP41]", "values": [
      {"measurement": "localization within nerve", "setting": "sciatic nerve; 3–5 µm cryosections of nerves from thy1-YFP animals", "result": "localized to the epineurium of the nerves with some labeling of the perineurium and endoneurium, but did not colocalize with either myelin or axons"},
      {"measurement": "nerve-to-muscle contrast / nerve labeling", "setting": "sciatic nerve", "result": "precisely labeled nerves that expressed YFP"},
      {"measurement": "change in behavior or activity", "setting": "[1]", "result": "no change in behavior or activity"},
      {"measurement": "biodistribution of fluorescence", "setting": "[2]; intravenous, 150 nmoles, harvested organs", "result": "majority of the fluorescence accumulated in the kidney and was excreted into the urine"},
      {"measurement": "state of peptide recovered in urine", "setting": "[2]; urine, liquid chromatography–electrospray mass spectrometry / MALDI-MS", "result": "efficiently metabolized"},
      {"measurement": "major fluorescently labeled species in urine", "setting": "[2]; urine, matrix-assisted laser desorption/ionization mass spectrometry", "result": "cysteinamide-Cy5"}
    ]}
  ]
}
